How the values were obtained:
[1] = Cytotoxicity against human GM00637 cells assessed as reduction in mean cell viability after 72 hrs by MTT assay; assay type: cell-based; conditions: GM00637, 72 h
Procedure, shortened: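 SV40-transformed normal skin fibroblasts (GM00637) in MEM Eagle–Earle BSS with 15% heat-inactivated FBS, 2 mM L-glutamine, 2× amino acids and vitamins. Seeded at 10,000 cells/well and left 24 h to adhere. Ethanol-delivered compound (1% final) for 72 h at 37 °C, 5% CO₂. MTT formazan in DMSO read at 550/690 nm. Viability relative to vehicle; IC₅₀ by nonlinear regression.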

HeLa = assay: Cytotoxicity against human HeLa cells assessed as reduction in mean cell viability after 72 hrs by MTT assay; assay type: functional, cell-based
Procedure, shortened: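 HeLa-CCL-2 cells in DMEM with 10% heat-inactivated FBS, 2 mM L-glutamine and nonessential amino acids. Plated at 1000 cells/well with 24 h adherence. Treated in ethanol (1% final) for 72 h at 37 °C under 5% CO₂, with ethanol controls. Absorbance of DMSO-dissolved formazan at 550 nm, 690 nm reference. IC₅₀ by nonlinear regression of percent viability.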

DU-145 = assay: Cytotoxicity against human DU145 cells assessed as reduction in mean cell viability after 72 hrs by MTT assay; assay type: functional, cell-based; conditions: DU-145, 72 h
Procedure, shortened: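 DU-145 prostate cells in RPMI-1640 with 10% heat-inactivated FBS, penicillin–streptomycin and 2 mM L-glutamine. Seeded at 2000 cells/well and left 24 h to adhere. Compound added in ethanol (1% final) for 72 h at 37 °C, 5% CO₂, with ethanol-only controls. Formazan dissolved in DMSO and read at 550 nm (690 nm reference). IC₅₀ derived by nonlinear regression of viability versus vehicle.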

SMILES	IC50 [1]	IC50 (HeLa)	IC50 (DU-145)
CO[C@@]12[C@H](COC(N)=O)C3=C(C(=O)C(C)=C(N)C3=O)N1C[C@@H]1N[C@@H]12 [MITOMYCIN]	460 nM		
O=C1c2nc3n(c2C(=O)c2c1nc1n2CCCC1)CCCC3	> 5000 nM	3.33 µM	1730 nM

— ChEMBL document CHEMBL2021842, “COMPARE analysis of the toxicity of an iminoquinone derivative of the imidazo[5,4-f]benzimidazoles with NAD(P)H:quinone oxidoreductase 1 (NQO1) activity and computational docking of quinones as NQO1 substrates” (Bioorg Med Chem, 2012)
